ChEMBL document CHEMBL1157387, “Antitussive stemoninine alkaloids from the roots of Stemona tuberosa” (2008)

How the values were obtained:
Assay type in all cases: functional
Cavia porcellus [1] = experiment: Antitussive activity in guinea pig assessed as inhibition of citric acid-induced coughing at 0.25 umol, intracerebroventricularly administered as single dose after 3 mins relative to control
Method in brief: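 Unrestrained conscious Dunkin-Hartley guinea pigs with a 22-gauge guide cannula in the lateral ventricle, placed stereotaxically under anaesthesia, recovered 4 days. Single icv dose in 10 µL of Tween 80/saline (5:95). 3 min later, 8-min 0.5 M citric acid aerosol (0.5 mL/min) in an airtight chamber. Cough sounds recorded and episodes counted. % inhibition vs vehicle group; one-way ANOVA with Bonferroni tests.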

Cavia porcellus [2] = experiment: Antitussive activity in guinea pig assessed as inhibition of citric acid-induced coughing at 0.26 mmol/kg, ip administered as single dose after 30 mins; conditions: 0.5 h
Method in brief: (§1)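 Unrestrained conscious Dunkin-Hartley guinea pigs, randomised, given a single ip dose in DMSO. 30 min later, 8-min 0.5 M citric acid aerosol (0.5 mL/min) in an airtight chamber. Cough sounds recorded and episodes counted. % inhibition vs vehicle group (n = 4-8); one-way ANOVA with Bonferroni tests.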

Cavia porcellus [3] = experiment: Antitussive activity in guinea pig assessed as inhibition of citric acid-induced coughing at 0.26 mmol/kg, po administered as single dose after 30 mins; set-up: scale not given: the % may be the effect or the level left
Method in brief: (§2)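 Unrestrained conscious Dunkin-Hartley guinea pigs, randomised, given a single oral dose of 100 mg/kg in Tween 80/saline (5:95). 30 min later, 8-min 0.5 M citric acid aerosol (0.5 mL/min) in an airtight chamber. Cough episodes counted from recorded sounds. % inhibition vs vehicle group (n = 4-8); ANOVA with Bonferroni tests.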

Cavia porcellus [4] = experiment: Antitussive activity in guinea pig assessed as inhibition of citric acid-induced coughing at 0.33 mmol/kg, ip administered as single dose after 30 mins; conditions: 0.5 h; method in brief: as §1
Cavia porcellus [5] = experiment: Antitussive activity in guinea pig assessed as inhibition of citric acid-induced coughing at 0.33 mmol/kg, po administered as single dose after 30 mins; set-up: scale not given: the % may be the effect or the level left; method in brief: as §2

CC[C@H]1[C@H]2[C@@H](CCCN3C([C@@H]4C[C@H](C)C(=O)O4)=CC(=O)[C@@]23OC)O[C@]12C=C(C)C(=O)O2
inhibition (INH) (Cavia porcellus [1]): 10%

CC[C@H]1[C@H]2[C@@H](CCCN3[C@H]2CC[C@H]3[C@@H]2C[C@H](C)C(=O)O2)O[C@]12C=C(C)C(=O)O2 [STEMONININE]
inhibition in vivo at 260 µmol/kg (Cavia porcellus [2]): 90% | Activity (Cavia porcellus [3]): 70% | inhibition (INH) (Cavia porcellus [1]): 10%

CC[C@H]1[C@H]2[C@@H](CCCN3C([C@@H]4C[C@H](C)C(=O)O4)=CC(=O)[C@@]23O)O[C@]12C=C(C)C(=O)O2 [STEMOENONINE]
inhibition (INH) (Cavia porcellus [1]): 10%

CC[C@H]1[C@H]2[C@@H](CCCN3C(=O)CC[C@@H]23)O[C@]12C=C(C)C(=O)O2 [STEMONINOAMIDE]
inhibition in vivo at 330 µmol/kg (Cavia porcellus [4]): 90% | Activity (Cavia porcellus [5]): 70% | inhibition (INH) (Cavia porcellus [1]): 10%
